From ChEMBL document CHEMBL4373640, “Synthesis and antitumor activity of aza-brazilan derivatives containing imidazolium salt pharmacophores” (Medchemcomm, 2019)

Columns and labels:
[1] = tested on: MCF7; assay: Cytotoxicity against human MCF7 cells assessed as reduction in cell viability after 48 hrs by MTS assay; assay type: functional, cell-based; conditions: MCF7, 48 h
In short: (§1)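 Cells (5 × 10^3 per well) were plated 12 h before treatment, then exposed continuously to compound for 48 h. MTS was added, with 1–4 h incubation at 37 °C and OD read at 490 nm. IC50 is the concentration cutting OD by 50% versus untreated cells, taken from dose–response curves. Values are the mean of three independent determinations.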

[2] = tested on: SW480; assay: Cytotoxicity against human SW480 cells assessed as reduction in cell viability after 48 hrs by MTS assay; assay type: functional, cell-based; conditions: SW480, 48 h; in short: as §1
[3] = tested on: A549; assay: Cytotoxicity against human A549 cells assessed as reduction in cell viability after 48 hrs by MTS assay; assay type: functional, cell-based; conditions: A549, 48 h; in short: as §1
[4] = Cytotoxicity against human SMMC-7221 cells assessed as reduction in cell viability after 48 hrs by MTS assay; assay type: functional, cell-based; conditions: SMMC-7221, 48 h; in short: as §1
[5] = tested on: MCF7; assay: Potency index, ratio of cisplatin IC50 to compound IC50 for cytotoxicity against human MCF7 cells by MTS assay; assay type: functional

Structure (SMILES)	IC50 [1]	IC50 [2]	IC50 [3]	IC50 [4]	Ratio IC50 [5]
COc1ccc(C(=O)C[n+]2c(C)n(CCCN3C[C@@H]4Cc5ccccc5[C@@H]4c4cccc(OC)c43)c3ccccc32)cc1	400 nM	1270 nM	3650 nM	1320 nM	–
COc1ccc(C(=O)C[n+]2cn(CCCN3C[C@@H]4Cc5ccc(Br)cc5[C@@H]4c4cccc(OC)c43)c3cc(C)c(C)cc32)cc1.[Br-]	350 nM	1400 nM	1530 nM	890 nM	56
COc1ccc(C(=O)C[n+]2c(C)n(CCCN3C[C@@H]4Cc5ccc(Br)cc5[C@@H]4c4cccc(OC)c43)c3ccccc32)cc1	1010 nM	1240 nM	1220 nM	930 nM	–
COc1cc2c(cc1OC)[C@@H]1c3cccc(OC)c3N(CCCn3c[n+](Cc4ccc5ccccc5c4)c4cc(C)c(C)cc43)C[C@@H]1C2	1490 nM	1620 nM	5830 nM	1820 nM	–
COc1cccc2c1N(C(=O)CCn1cnc3cc(C)c(C)cc31)C[C@@H]1Cc3ccccc3[C@H]21	> 20000 nM	> 20000 nM	> 20000 nM	> 20000 nM	–
